{"data": "Assay results from different studies", "target": "Glycogen synthase kinase-3 alpha (GSK3A, Homo sapiens, UniProt P49840)"}
{"SMILES": "CC(C)(C)c1nc2c(s1)c1nc(N)ncc1c1ccc(NS(=O)(=O)c3c(F)cccc3F)c(F)c12", "effect on": "enzyme activity", "mode": "inhibitor", "technique": "radiometric", "concentration": "1 µM", "endpoint": "remaining activity", "result": "88%"}
{"SMILES": "CC/C(=N\\NC(=O)NCc1cccc(O)c1)c1ccc(O)c(C)c1O", "effect on": "enzyme activity", "mode": "inhibitor", "concentration": "0.1 µM", "endpoint": "inhibition", "result": "2.8%"}
{"SMILES": "c1ccc(CNc2nc(N3CCOc4ccccc43)nc3c2CCCC3)cc1", "effect on": "target engagement in cells", "mode": "inhibitor", "technique": "chemoproteomics", "concentration": "20 mM", "endpoint": "inhibition", "result": "0%"}
{"SMILES": "CS(=O)(=O)N1CCCC(NC(=O)[C@H](CCC2CCCCC2)NC(=O)c2ccc(CNc3ncnc4c3nnn4-c3ccccc3)cc2)C1 (stereo partly drawn)", "effect on": "cell-free assay", "technique": "competition with immobilised ligand", "concentration": "0.1 µM", "endpoint": "remaining binding", "result": "100%"}
{"SMILES": "CN1CC(Oc2cnc(C#N)cc2-c2ccn3nc(NC(=O)C4CC4)cc3c2)C1", "effect on": "enzyme activity", "mode": "inhibitor", "concentration": "1 µM", "endpoint": "inhibition", "result": "-14%"}
{"SMILES": "CCCCNc1ncc2c(-c3ccc(F)cc3)nn(C[C@H]3CC[C@H](N)CC3)c2n1", "effect on": "target engagement in cells", "mode": "inhibitor", "technique": "chemoproteomics", "concentration": "20 mM", "endpoint": "inhibition", "result": "6%"}
{"SMILES": "COc1cc2ncnc(Nc3ccc(F)c(Cl)c3)c2cc1OCCCN1CCOCC1", "effect on": "cell-free assay", "concentration": "0.5 µM", "endpoint": "remaining signal", "result": "99.7%"}
{"SMILES": "Nc1c(C(=O)NCc2ccc(C(=O)NCCCC3CCCCC3)cc2)cnn1-c1ccccc1", "effect on": "cell-free assay", "technique": "competition with immobilised ligand", "concentration": "0.1 µM", "endpoint": "remaining binding", "result": "100%"}
{"SMILES": "CCCOc1ccc(OC)c(F)c1C(=O)c1ccc(C(=O)N[C@@H]2CNC[C@H]2NC(=O)c2ccc3[nH]ncc3c2)cc1", "effect on": "enzyme activity", "mode": "inhibitor", "concentration": "10 µM", "endpoint": "remaining activity", "result": "89%"}
{"SMILES": "COc1cc2ncnc(Nc3ccc(Oc4ccccc4)c(C)c3C)c2cc1OC", "effect on": "enzyme activity", "mode": "inhibitor", "concentration": "1 µM", "endpoint": "inhibition", "result": "2%"}
{"SMILES": "COc1cc(Cl)c(C(=O)N[C@@H](CN[C@H]2CC[C@@H](N)CC2)Cc2ccc(C#N)cc2)cc1-c1ccc(CN[C@H](C)c2ccc(C)cc2)o1", "effect on": "enzyme activity", "mode": "inhibitor", "concentration": "1 µM", "endpoint": "remaining activity", "result": "106%"}
{"SMILES": "O=C1Cc2c([nH]c3ccc([N+](=O)[O-])cc23)-c2ccccc2N1", "effect on": "cell-free assay", "concentration": "0.5 µM", "endpoint": "remaining signal", "result": "0.971%"}
{"SMILES": "C[C@@H]1CN(c2cc(-c3n[nH]c4ccc(OC5(C)CC5)cc34)ncn2)C[C@H](C)O1", "effect on": "cell-free assay", "technique": "competition with immobilised ligand", "concentration": "0.1 µM", "endpoint": "remaining binding", "result": "100%"}
{"SMILES": "Cc1ccc(Nc2nccc(N(C)c3ccc4c(C)n(C)nc4c3)n2)cc1S(N)(=O)=O", "effect on": "enzyme activity", "mode": "inhibitor", "concentration": "0.3 µM", "endpoint": "inhibition", "result": "-12%"}
{"SMILES": "O=S(=O)(Nc1cc(Sc2ncn[nH]2)c(O)c2ccccc12)c1ccc(-c2ccccc2)cc1", "effect on": "enzyme activity", "mode": "inhibitor", "concentration": "1 µM", "endpoint": "remaining activity", "result": "≥ 75%"}
{"SMILES": "Cc1c[nH]c2nccc(Oc3c(F)cc(Nc4cc(Cl)nc(N)n4)cc3F)c12", "effect on": "cell-free assay", "technique": "competition with immobilised ligand", "concentration": "0.1 µM", "endpoint": "remaining binding", "result": "95%"}
{"SMILES": "CCN(CC)CCNC(=O)c1c(C)[nH]c(/C=C2\\C(=O)Nc3ccc(F)cc32)c1C", "effect on": "enzyme activity", "mode": "inhibitor", "concentration": "10 µM", "endpoint": "inhibition", "result": "36%"}
{"SMILES": "CN([C@@H]1CCc2c(CC(=O)O)c3cc(S(C)(=O)=O)ccc3n2C1)S(=O)(=O)c1ccc(F)cc1", "effect on": "cell-free assay", "technique": "competition with immobilised ligand", "concentration": "1 µM", "endpoint": "remaining binding", "result": "100%"}
{"SMILES": "O=C1NC(=O)c2cc(Nc3ccc(F)cc3)c(Nc3ccc(F)cc3)cc21", "effect on": "cell-free assay", "mode": "inhibitor", "concentration": "0.5 µM", "endpoint": "remaining signal", "result": "88.2%"}
{"SMILES": "Cc1nc(Cc2cccc(C(F)(F)F)c2)sc1-c1ccc(C(N)=O)nc1", "effect on": "cell-free assay", "technique": "competition with immobilised ligand", "concentration": "1 µM", "endpoint": "remaining binding", "result": "82%"}
{"SMILES": "Cn1cnc(Br)c1C1=CN(c2ncnc3[nH]cnc23)CCS1", "effect on": "enzyme activity", "mode": "inhibitor", "technique": "radiometric", "concentration": "50 nM", "endpoint": "inhibition", "result": "14.8%"}
{"SMILES": "Nc1nc(Nc2ccc(S(N)(=O)=O)cc2)sc1C(=O)c1ccccc1[N+](=O)[O-]", "effect on": "enzyme activity", "mode": "inhibitor", "concentration": "0.1 µM", "endpoint": "inhibition", "result": "73 to 75%"}
{"SMILES": "Cc1sc(C(=O)NC2COC2)cc1-n1cc(NC(=O)Nc2c(F)cccc2Cl)cn1", "effect on": "enzyme activity", "mode": "inhibitor", "concentration": "10 µM", "endpoint": "remaining activity", "result": "128%"}
{"SMILES": "CNC(=O)Nc1ccc2c(c1)CC[C@@]21OC(=O)N(CC(=O)N(Cc2ccc(F)cc2)[C@@H](C)C(F)(F)F)C1=O", "effect on": "cell-free assay", "technique": "competition with immobilised ligand", "concentration": "1 µM", "endpoint": "remaining binding", "result": "99%"}
{"SMILES": "Cc1ccc(NC(=O)c2ccc(CN3CCN(C)CC3)cc2)cc1Nc1nccc(-c2cccnc2)n1", "effect on": "enzyme activity", "mode": "inhibitor", "concentration": "0.5 µM", "endpoint": "activity vs control", "result": "100%"}
{"SMILES": "O=C(N[C@H]1CCCCC/C=C\\C2C[C@@]2(C(=O)O)NC(=O)[C@@H]2C[C@@H](Oc3ccncc3)CN2C1=O)OC1CCCC1 (stereo partly drawn)", "effect on": "cell-free assay", "technique": "competition with immobilised ligand", "concentration": "1 µM", "endpoint": "remaining binding", "result": "100%"}
{"SMILES": "Cc1cc(NC(=O)c2cccc3cc(-c4cccc5[nH]nc(N)c45)ccc23)ccc1F", "effect on": "enzyme activity", "mode": "inhibitor", "concentration": "0.1 µM", "endpoint": "activity vs control", "result": "121%"}
